Shown are actives, neighbours in structure and some others; about 2.9% of the full set was active somewhere.
TRPC6 act – activates the mouse TRPC6 cation channel; Q61143; HEK293-TRPC6 membrane potential dye fluorescence; hits give high values; B-score at 10 µM; 0.13% of 310,000 active;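 active = B-score of the integrated fluorescence ratio above library mean plus 3 SD, and starting fluorescence ratio within library mean plus 5 SD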;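 also: higher score means more depolarization so channel activation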
TRPC4 block – TRPC4 (mouse) channel inhibition | HEK293 TRPC4beta/mu-opioid, DAMGO-evoked Fluo4 calcium flux; hits give low values | B-score at 10 µM | 0.39% of 300,000 active | AID 2247;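 active = B-score over 3 SD under the library average, no early fluorescence shift, positive overall ratio signal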
Target sequence (Q9QUQ5 whole entry, looked up): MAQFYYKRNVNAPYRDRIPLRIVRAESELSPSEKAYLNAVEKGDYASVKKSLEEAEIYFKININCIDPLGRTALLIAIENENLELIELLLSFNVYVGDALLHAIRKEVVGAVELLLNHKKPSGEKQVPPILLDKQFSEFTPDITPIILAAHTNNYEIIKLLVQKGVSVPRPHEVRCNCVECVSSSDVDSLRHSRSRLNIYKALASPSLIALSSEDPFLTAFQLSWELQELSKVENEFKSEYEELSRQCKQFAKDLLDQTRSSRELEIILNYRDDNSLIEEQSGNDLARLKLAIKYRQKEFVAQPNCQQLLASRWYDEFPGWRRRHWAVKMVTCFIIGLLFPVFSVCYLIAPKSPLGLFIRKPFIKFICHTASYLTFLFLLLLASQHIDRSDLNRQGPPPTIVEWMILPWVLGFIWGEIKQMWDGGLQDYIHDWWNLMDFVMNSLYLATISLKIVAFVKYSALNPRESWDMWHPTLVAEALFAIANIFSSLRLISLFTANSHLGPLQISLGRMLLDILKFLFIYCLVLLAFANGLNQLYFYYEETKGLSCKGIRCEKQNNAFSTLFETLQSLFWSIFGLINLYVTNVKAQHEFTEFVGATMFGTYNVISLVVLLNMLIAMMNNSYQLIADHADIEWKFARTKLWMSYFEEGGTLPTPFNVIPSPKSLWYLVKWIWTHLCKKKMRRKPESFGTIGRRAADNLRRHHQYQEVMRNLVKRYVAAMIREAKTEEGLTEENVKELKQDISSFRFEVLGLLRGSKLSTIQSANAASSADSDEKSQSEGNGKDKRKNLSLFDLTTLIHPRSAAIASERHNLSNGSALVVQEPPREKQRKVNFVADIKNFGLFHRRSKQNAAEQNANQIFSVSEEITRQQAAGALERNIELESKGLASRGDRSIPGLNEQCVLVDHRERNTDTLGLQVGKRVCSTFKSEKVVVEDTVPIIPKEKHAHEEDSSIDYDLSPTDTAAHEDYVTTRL
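Assay system: Stable TRPC4beta/mu-opioid receptor HEK293 cells | Reagent: DAMGO in two steps, submaximal then maximal | Compound dosing: Single concentration per test compound | Signal: Fluo4 Ca2+ flux fluorescence | Evaluation: Per-well B score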
Kir21 inh – inhibitors of mouse Kir2.1 inward-rectifier potassium channel. P35561. 0.85% of 310,000 active. AID 1672. HEK293-Kir2.1, FluxOR thallium flux fluorescence; hits give low values. B-score at 10 µM;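 active = fluorescence ratio B-score at or below minus 3 SD of library scores, with starting-brightness B-score within 2 SD, cut at about -4.2 in these data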;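 also: channel flux triggered by added potassium and thallium sulfate stimulus; B-score of peak minus minimum fluorescence over baseline after thallium stimulus; more negative B-score means stronger Kir2.1 block with less thallium influx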
TRPC4 act – activators of mouse TRPC4 channel; 0.49% of 310,000 active; HEK293 TRPC4beta/mu-opioid, Fluo4 calcium fluorescence; hits give high values; B-score at 10 µM; Q9QUQ5;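 active = B-score above 5 SD of library B-scores, and initial fluorescence ratio not above library mean plus 5 SD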;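 also: positive B-score marks a calcium rise read as TRPC4 activation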
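Assay system: HEK293 stable line with TRPC4beta plus mu-opioid receptor. Times: dye 45 min RT, read 110 s. Measured by: kinetic Fluo4 calcium fluorescence. Measure: B score of integrated ratio. Controls: assay buffer as low control, maximal DAMGO as high control.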
TRPC6 inhibitor – inhibitors of mouse TRPC6 channel | B-score at 10 µM | 1.1% of 310,000 active | Q61143 | AID 2553 | HEK293-TRPC6, membrane potential dye, ACh-evoked depolarization; hits give low values;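 active = B-score under library mean minus 3 SD, initial fluorescence not abnormally high, positive integrated signal ratio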;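 also: B-score derived from integrated fluorescence ratio over the kinetic read; more negative B-score means stronger inhibition of depolarization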
TRPC4 PAM – allosteric potentiators of mouse TRPC4 channel; Q9QUQ5; HEK293 TRPC4beta/mu-opioid, DAMGO EC20, Fluo-4 Ca2+ flux; hits give high values; B-score at 10 µM; 0.42% of 310,000 active;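 active = B-score of calcium response area above 5 SD of library B-scores, with initial fluorescence ratio within 5 SD of library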;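 also: B-score of integrated fluorescence ratio over time as area under calcium response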
HEK293 TRPC6 ctr – checks TRPC6 modulator effects in parental HEK293 cells | membrane potential signal change, % at 10 µM | shares compounds with TRPC6 inhibitor | membrane potential dye fluorescence | AID 488924 | 51% of 2,400 active;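 active = membrane potential signal moves up or down beyond 5 SD from buffer-only wells, on both duplicate plates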
HEK293 MPD ctr 2 – parental HEK293 nonspecific activity of TRPC6 modulators, second screen. shares compounds with TRPC6 inhibitor. membrane potential dye fluorescence; after compound, maximal acetylcholine stimulation. inhibition, % at 10 µM. 14% of 2,400 active. AID 488926;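 active = membrane potential signal drops by more than 5 SD from the mean control signal, in both duplicate plates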;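 also: plate controls were acetylcholine ECmax control wells for no effect and buffer only wells for full effect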
TRPC4 ctr mod – mouse TRPC4 off-target activity of TRPC6 modulators; shares compounds with TRPC6 inhibitor; HEK293 TRPC4/mu-opioid, membrane potential fluorescence; percent change from control (negative = decrease, positive = increase), % at 10 µM; 69% of 2,400 active; AID 488927;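 active = membrane potential signal moved up or down beyond 5 SD of buffer control wells, in both duplicate plates, actives on both sides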;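 also: plate controls were assay buffer wells for no effect and DAMGO maximal-effect wells for full effect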
TRPC4/MOR inh 2 – second selectivity test of TRPC6 modulators against mouse TRPC4. HEK293 TRPC4/mu-opioid, membrane potential dye fluorescence; stimulated with maximal-effect DAMGO. inhibition, % at 10 µM. 55% of 2,400 active. shares compounds with TRPC6 inhibitor;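 active = drop in membrane potential signal beyond 5 SD of the control wells in both duplicate plates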;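 also: TRPC4 counter screen for TRPC6 hits run under conditions tuned for TRPC6 not TRPC4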
TRPC6 inh conf – mouse TRPC6 inhibitor confirmation; shares compounds with TRPC6 inhibitor; HEK293-TRPC6, membrane potential dye, ACh-evoked depolarization; inhibition, % at 10 µM; 43% of 3,300 active;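 active = fluorescence ratio falls more than 5 SD below the full-stimulation control mean, in both duplicate runs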;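 also: integrated fluorescence ratio of peak minus minimum over baseline after agonist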
TRPC6 act conf – mouse TRPC6 activator confirmation. shares compounds with TRPC6 inhibitor. HEK293-TRPC6 membrane potential dye fluorescence, FDSS. activation, % at 10 µM. 11% of 2,800 active. AID 488961;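 active = ratio signal rise beyond 5 SD above unstimulated control wells' mean, seen in both duplicate runs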;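 also: plate controls were buffer EC0 wells for no effect and acetylcholine ECmax response for full effect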
* hit, by the source's call; i = inactive; · = no result shown.

SMILES | TRPC6 act | TRPC4 block | Kir21 inh | TRPC4 act | TRPC6 inhibitor | TRPC4 PAM | HEK293 TRPC6 ctr | HEK293 MPD ctr 2 | TRPC4 ctr mod | TRPC4/MOR inh 2 | TRPC6 inh conf | TRPC6 act conf
COc1ccc(CCNC(C)=O)cc1 | i | i | 0.11 | i | i | i | · | · | · | · | · | ·
CCN(CC)S(=O)(=O)c1ccc(NC(=O)c2nc3nc(C)cc(C)n3n2)cc1 | i | i | 0.42 | i | i | i | · | · | · | · | · | ·
O=C(O)c1cc(S(=O)(=O)Nc2ccccc2Cc2ccccc2)ccc1Cl | i | i | 0.38 | i | i | i | · | · | · | · | · | ·
CC1(C)OC(=O)C(=CNc2ccccc2F)C(=O)O1 | i | i | 0.81 | i | i | i | · | · | · | · | · | ·
COc1cccc(NC(=O)CS(=O)(=O)c2cccc3nsnc23)c1 | i | i | 1.2 | i | i | i | · | · | · | · | · | ·
Cn1ccnc1C1CCCCN1Cc1nc(Cc2cccc(C(F)(F)F)c2)no1 (centres undefined) | i | i | 0.92 | i | -5.3* | i | 136%* | i | 32%* | 27%* | i | ·
CN1C(=O)CS/C1=N\NC(=O)COc1cccc2cccnc12 | i | i | 2 | i | -5.9* | i | -230%* | i | -42%* | i | i | i
O=C(NCCCN1CCCC1)c1ccc2c(c1)N(Cc1ccccc1)CCS2 | i | i | 1.1 | i | -5.9* | i | i | i | -8.5%* | 80%* | 62%* | i
CCOC(=O)c1c(NC(=O)COC(=O)c2cnccn2)sc(C(=O)NC)c1C | i | i | -0.08 | i | i | i | · | · | · | · | · | ·
COc1ccccc1-c1c(C)oc2c(CN3CCCC(C)C3)c(O)ccc2c1=O (centres undefined) | i | i | 4.1 | i | i | i | · | · | · | · | · | ·
Cc1ccc(C(=O)NC2CCN(C(=O)NCc3ccccc3)CC2)cc1 | i | i | -0.03 | i | i | i | · | · | · | · | · | ·
COc1ccc(CCn2c(=N)c(C(=O)NC3CCCC3)cc3c(=O)n4ccccc4nc32)cc1OC | i | i | 0.39 | i | -5.2* | i | -154%* | i | -33%* | 52%* | 42%* | i
O=C(CSc1nnc(C2CC2)n1Cc1ccccc1)c1cc2ccccc2o1 | i | i | -4.5* | i | -5.2* | i | 169%* | i | 24%* | i | i | ·
Cc1c(Cl)c([N+](=O)[O-])nn1CC(=O)NCc1ccco1 | i | i | -1.7 | i | i | i | · | · | · | · | · | ·
COc1ccc(NC(=O)CN(C)CC(=O)Nc2ccc3c(c2)CCC3)cc1 | i | i | -0.36 | i | i | i | · | · | · | · | · | ·

Source: PubChem BioAssay
